Data reported in ChEMBL document CHEMBL1123238, “Binding requirements of phenolic phenylethylamines in the benzonorbornene skeleton at the active site of phenylethanolamine N-methyltransferase” (J Med Chem, 1986).

T1: Phenylethanolamine N-methyltransferase (Bos taurus, UniProt P10938)
T1 sequence (P10938 whole entry): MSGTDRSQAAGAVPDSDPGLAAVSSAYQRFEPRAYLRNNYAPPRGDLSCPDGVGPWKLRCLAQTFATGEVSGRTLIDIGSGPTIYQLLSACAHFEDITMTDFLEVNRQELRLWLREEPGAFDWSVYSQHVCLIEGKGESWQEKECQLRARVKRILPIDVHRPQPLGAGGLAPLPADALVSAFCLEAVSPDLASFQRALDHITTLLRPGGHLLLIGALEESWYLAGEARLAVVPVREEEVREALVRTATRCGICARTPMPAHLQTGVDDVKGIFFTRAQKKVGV

B1: Phenylethanolamine N-methyltransferase (Bos taurus), P10938 (protein)
chain: T1 sequence (P10938 whole entry)

Key:
[1] = biological target: T1, Phenylethanolamine N-methyltransferase; assay: Compound was tested in vitro inhibition of phenylethanolamine N-methyl-transferase (PNMT) activity using radiochemical assay
[2] = Vmax of compound was measured; assay type: ADME
[3] = substrate: N[C@@H]1CC2CC1c1cc(O)c(O)cc12; assay: (§1) Compound was tested in vitro for PNMT activity using radiochemical assay.
Method in brief: (§2)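 Bovine adrenal PNMT, partially purified through the isoelectric precipitation step. Compounds were tested as hydrobromide salts. Radiochemical assay used phosphate buffer at pH 8.0, unlabeled AdoMet (10 μM stock) plus [methyl-³H]AdoMet, and 30 min incubation at 37 °C. Reactions were quenched with borate at pH 10 and extracted into toluene/isoamyl alcohol (7:3), then scintillation-counted.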

[4] = substrate: N[C@@H]1CC2CCC1c1ccccc12; assay: as §1; method in brief: as §2
[5] = substrate: N[C@@H]1CC2C[C@@H]1c1ccccc12; assay: as §1; method in brief: as §2

| Molecule | Ki [1] [µM] | Vmax [2] [nM/mg/min] | further results |
| --- | --- | --- | --- |
| N[C@@H]1CC2CC1c1ccc(O)cc12 (stereo not given in full) | 304 |  |  |
| N[C@@H]1CC2CC1c1cc(O)c(O)cc12 (stereo not given in full) | 487 | 0.44 |  |
| N[C@@H]1CC2CC1c1cccc(O)c12 (stereo not given in full) | 10000 |  |  |
| N[C@@H]1CC2CC1c1cc(O)ccc12 (stereo not given in full) | 1110 |  |  |
| N[C@@H]1CC2CCC1c1ccccc12 (stereo not given in full) | 258 | 0.61 |  |
| N[C@@H]1CC2C[C@@H]1c1ccccc12 | 479 | 0.08 |  |
| N[C@@H]1C2CCC1c1c(O)cccc12 (stereo not given in full) | 4000 |  |  |
| N[C@@H]1C2CCC1c1cc(O)ccc12 (stereo not given in full) | 108 |  |  |
| N[C@@H]1CC2CC1c1c(O)cccc12 (stereo not given in full) | 3000 |  |  |
| B1 |  |  | Km [3]: 686 µM; Km [4]: 81 µM; Km [5]: 192 µM |
